SMILES strings stand for the structures.

The subject of assay [1] is Caco-2. Nature of the assay: Cytotoxicity activity against Caco-2 cells after 48 by MTT assay. The settings on record: Homo sapiens. Format: cell-based. An outline of the steps: (§1)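 Caco-2 cells in Earle's MEM with 10% FCS, glutamine, non-essential amino acids, penicillin/streptomycin; seeded at 2 × 10^4 cells cm−2, 24 h before drug. Compounds (stock in 20% DMSO, diluted in medium) at 0.01–40 µM for 24 or 48 h, 37 °C. MTT 1 mg/ml in serum-free medium 4 h, DMSO solubilisation, A560. IC50 = 50% absorbance reduction vs control from fitted log line; six replicates, mean ± SD.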

Assay [2] has as its system Caco-2. Kind of assay: Cytotoxicity activity against Caco-2 cells after 24 by MTT assay. The assay is classed as cell-based. The settings on record: Homo sapiens. An outline of the steps:
as §1
(In general: Tetrazolium assays rely on reduction of a dye to a coloured formazan, in cell work by metabolically active cells.)

The next assay has as its system Leishmania infantum. Kind of assay: Cytotoxicity activity against Leishmania infantum after 72 hrs by MTT assay. Format: functional, organism-based. The method in brief:
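L. infantum promastigotes (clone MHOM/MA671TMA-P263), log phase (2-day culture), grown at 27 °C in RPMI with 10% heat-inactivated FBS, 2 mM glutamine, 20 mM Hepes, penicillin/streptomycin. 10^6/ml exposed to serial drug concentrations (0.30–100 µM) for 3 days, 27 °C. MTT 0.25 mg/ml final, 4 h, 27 °C; SDS/DMF pH 4.8 lysis 1 h at 37 °C, A550. Growth IC50 by linear regression; at least five assays, ± SD.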

For `O=C1c2cccc3cccc(c23)C(=O)N1CCCNCCCCCCCCCCNCCCN1C(=O)c2cccc3cccc(c23)C1=O` [BNIPDADEC], the IC50 worked out at 360 nM in the assay on Caco-2 [1] and 0.77 µM with Caco-2 [2].

Take `O=C1c2cccc3cccc(c23)C(=O)N1CCCNCCCCCCCCCNCCCN1C(=O)c2cccc3cccc(c23)C1=O` [BNIPDANON]: the IC50 is 670 nM in the assay on Caco-2 [1], 3.6 µM in the assay with Caco-2 [2] and 780 nM in the assay on Leishmania infantum.

In the case of `O=C1c2cccc3cccc(c23)C(=O)N1CCCNCCCCCCCCNCCCN1C(=O)c2cccc3cccc(c23)C1=O` [BNIPDAOCT], the IC50 came to 3200 nM with Caco-2 [1], 6.2 µM in the assay on Caco-2 [2] and 780 nM in the assay on Leishmania infantum.

For `O=C1c2cccc3cccc(c23)C(=O)N1CCCNCCNCCNCCCN1C(=O)c2cccc3cccc(c23)C1=O` [BNIPDETA], the half-maximal inhibitory concentration (IC50) with Caco-2 [1] turned out to be 22300 nM; in the assay on Caco-2 [2] it was 21.7 µM; in the assay on Leishmania infantum, 740 nM.

Turning to `O=C1c2cccc3cccc(c23)C(=O)N1CCCNCCCNCCCNCCCN1C(=O)c2cccc3cccc(c23)C1=O` [BNIPDPTA], the IC50 in the assay with Caco-2 [1] is 1540 nM; with Caco-2 [2], 5.14 µM; in the assay on Leishmania infantum, 1540 nM.

Regarding `O=C1c2cccc3cccc(c23)C(=O)N1CCCNCCCCNCCCNCCCN1C(=O)c2cccc3cccc(c23)C1=O` [BNIPSPD], the values for the IC50 with Caco-2 [1], in the assay with Caco-2 [2] and in the assay with Leishmania infantum were 150 nM, 0.47 µM and 470 nM, respectively.

The IC50 is the concentration at which inhibition is half-maximal. Higher therefore signals weaker potency in that assay.

The record behind these values is ChEMBL document CHEMBL1144485, “The synthesis and the in vitro cytotoxicity studies of bisnaphthalimidopropyl polyamine derivatives against colon cancer cells and parasite Leishmania infantum” (Bioorg Med Chem, 2007).
